Activity calls are given as the source filed them. No cut-off for these calls is given here.
Legend:
[1] = Half life in 5% DMSO/0.1 M KCl by RP-HPLC analysis; type: physicochemical; settings: for half-life: 5% DMSO/0.1 M KCl
Outline: (§1)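 10 mM DMSO stock added to water with 0.1 M KCl to give 5% DMSO (v/v), then filtered. Room temperature. Compound followed by RP-HPLC (C18, methanol/water gradient, 240 nm), calibration 1–200 µM. Half-life from n = 3.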

[2] = Half life in 0.1 M HCl/MeOH 60/40 (v/v) mixture by RP-HPLC analysis; type: physicochemical
Outline: (§2)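 Methanolic compound solution (0.5 mM, 2 mL) diluted to 10 mL with 0.1 M HCl/MeOH 60/40 (v/v) and kept at 37 °C. Aliquots taken at intervals and analysed by RP-HPLC (C18, acetonitrile/water gradient, 240 nm) with calibration over 1–200 µM. Half-life from n = 3.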

[3] = Half life in human serum at 250 uM by RP-HPLC analysis; type: ADME, cell-free
Outline: (§3)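 Compound added from a 10 mM methanol stock to human serum (male AB plasma) at 37 °C, final 250 µM. Aliquots taken at intervals and deproteinized with acetonitrile containing 0.1% TFA, then centrifuged and filtered. Analysed by RP-HPLC. Half-life from n = 3.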

[4] = Half life in Wistar rat liver homogenate at 200 uM by RP-HPLC analysis; type: ADME, tissue-based
Outline: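 Liver from male Wistar rats (200–250 g), 20% homogenate spun at 8000g. Incubated at 37 °C in Tris-HCl/KCl 100/150 mM, pH 7.4, with 6.4 mg protein/mL, 2 mM GSH and 1 mM NADPH. Compound 200 µM final, added from a 10 mM acetonitrile stock. Aliquots deproteinized with cold acetonitrile and analysed by RP-HPLC. Half-life from n = 3.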

[5] = Lipophilicity, log P of the compound in octanol-buffer at pH 7 by HPLC analysis; type: physicochemical
Outline: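 Retention measured by isocratic RP-HPLC on an RP-amide-C16 column at 30 °C. Mobile phase was pH 7.0 phosphate buffer/methanol, 30–70%, ionic strength 20 mM; uracil used as dead-time marker. log kw extrapolated from at least four methanol ratios, each injected at least three times. Converted to logPoct via a reference line of 63 compounds.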

Liver [6] = test: Induction of nitrate production in Wistar rat liver homogenate at 200 uM after 5 hrs by griess method; type: functional, tissue-based
Outline: (§4)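 Male Wistar rat liver homogenate (6.4 mg protein/mL; 2 mM GSH, 1 mM NADPH; Tris-HCl/KCl pH 7.4; 37 °C) with compound at 200 µM final. Deproteinized filtrate mixed with Griess reagent: nitrite after 10 min at 37 °C; nitrite+nitrate after VCl3 reduction, 45 min at 37 °C. Absorbance at 540 nm, calibration 1–100 µM. Expressed as %mol per mol compound, n = 3.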

Liver [7] = test: Induction of nitrite production in Wistar rat liver homogenate at 200 uM after 5 hrs by griess method; type: functional, tissue-based; outline: as §4
[8] = Permeability of the compound by PAMPA-HDM method; type: ADME
Outline: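 96-well polycarbonate filters impregnated with 5% hexadecane in hexane. Donor held compound in water with 5% DMSO and 100 mM KCl; acceptor held the same medium. Incubated at room temperature with shaking at 150 rpm for 1–6 h. Both compartments quantified by RP-HPLC. logPe and retention R calculated with correction for hydrolysis; membrane integrity checked by electrical resistance.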

Thoracic aorta [9] = test: Vasodilatory activity in Wistar rat denuded thoracic aorta assessed as inhibition of L-phenylephrine-induced contraction; type: functional, tissue-based
Outline: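 Endothelium-denuded thoracic aorta strips from male Wistar rats (180–200 g) in gassed Krebs-type buffer at 37 °C, pH 7.4. Strips equilibrated 1.5 h, then contracted with 1 µM L-phenylephrine. Cumulative concentrations added at plateau and isometric tension recorded. EC50 (±SEM) in µM from at least five experiments.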

Liver [10] = test: Induction of nitrite production in Wistar rat liver homogenate at 200 uM by griess method; type: functional, tissue-based; settings: TDE = time-dependent effect; outline: as §4
Liver [11] = test: Induction of nitrate production in Wistar rat liver homogenate at 200 uM by griess method; type: functional, tissue-based; settings: TDE = time-dependent effect; outline: as §4
Thoracic aorta [12] = test: Vasodilatory activity in Wistar rat thoracic aorta assessed as inhibition of L-phenylephrine-induced contraction in presence of 1 uM 1H-[1,2,4]oxadiazolo[4,3-a]quinoxalin-1-one; type: functional, tissue-based
Outline: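 Same rat aorta strip protocol with 1 µM L-phenylephrine precontraction. 1 µM ODQ was added 5 min before contraction, pre-incubating for at least 30 min before the vasodilator. Isometric recording; EC50 (±SEM) in µM from at least five experiments.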

Serum = test: Stability in human serum at 250 uM by RP-HPLC analysis; type: ADME, cell-free; outline: as §3
[13] = Stability in 5% DMSO/0.1 M KCl by RP-HPLC analysis; type: physicochemical; outline: as §1
[14] = Stability in 0.1 M HCl/MeOH 60/40 (v/v) mixture by RP-HPLC analysis; type: physicochemical; settings: buffer; outline: as §2
Mus musculus [15] = test: Induction of nitrite release in mouse assessed as nitrite AUC (0 to 24 hrs) at 10 mg/kg, po measured over 24 hrs by LC-MS/MS analysis; type: organism-based; set-up: time < 24 hr, dose 10 mg/kg, route oral; settings: in vivo
Outline: (§5)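 Mice dosed orally at 10 mg/kg in imwitor742/tween80 50/50; blood drawn at fixed times over 24 h and precipitated with 3 volumes acetonitrile. Nitrite converted to naphtotriazole with DAN (1 mM, 10 µL per 200 µL sample) at room temperature and measured by LC-MS/MS against a 0.01-10 µM NAT calibration; basal level and conversion factor from spikes; AUC0-24h.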

Mus musculus [16] = test: AUC (0 to 24 hrs) in mouse assessed isosorbide mononitrate as at 10 mg/kg, po after 24 hrs; type: ADME, organism-based, Plasma; set-up: time < 24 hr, dose 10 mg/kg, route oral; settings: in vivo; outline: as §5

Cc1cc(OC(=O)CCCCCO[N+](=O)[O-])n(-c2ccccc2)n1
half-life [1]: 31 h
half-life [2]: 1 h
half-life at 250 µM [3]: < 0.0167 h
half-life at 200 µM [4]: < 1 min
logD [5]: 3.79

Cc1cc(OC(=O)OCCCCC(CO[N+](=O)[O-])O[N+](=O)[O-])n(-c2ccccc2)n1 (configuration not stated)
Activity (Liver [6]): Active
Activity (Liver [7]): Active
half-life [1]: 6 h
half-life [2]: 3.1 h
half-life at 250 µM [3]: < 0.0167 h
half-life at 200 µM [4]: < 1 min
logD [5]: 4.63

Cc1cc(OC(=O)c2ccc(OCC(CO[N+](=O)[O-])O[N+](=O)[O-])cc2)n(-c2ccccc2)n1 (configuration not stated)
Activity (Liver [6]): Active
Activity (Liver [7]): Active
t1/2 [1]: ND(Insoluble)
half-life [2]: 25 h
half-life at 250 µM [3]: 0.13 h
half-life at 200 µM [4]: < 1 min
logD [5]: 5.14
log Pe [8]: ND(Insoluble)

O=C(O)c1ccc(OCC(CO[N+](=O)[O-])O[N+](=O)[O-])cc1 (configuration not stated)
inhibition (Thoracic aorta [9]): Dose-dependent effect

Cc1cc(OC(=O)C(C)(C)CCC(CO[N+](=O)[O-])O[N+](=O)[O-])n(-c2ccccc2)n1 (configuration not stated)
Activity (Liver [6]): Active
Activity (Liver [7]): Active
half-life [1]: 16 h
half-life [2]: 10 h
half-life at 250 µM [3]: 0.27 h
half-life at 200 µM [4]: 3 min
Activity (Liver [10]): tde
Activity (Liver [11]): tde
logD [5]: 4.04
EC50 (Thoracic aorta [9]): 2.5 µM
inhibition (Thoracic aorta [9]): Dose-dependent effect
EC50 (Thoracic aorta [12]): > 100 µM

CC(C)(CCCCO[N+](=O)[O-])C(=O)O
EC50 (Thoracic aorta [9]): 8.9 µM
inhibition (Thoracic aorta [9]): Dose-dependent effect
EC50 (Thoracic aorta [12]): > 100 µM

Cc1cc(OC(=O)c2ccc(OCCCO[N+](=O)[O-])cc2)n(-c2ccccc2)n1
t1/2 [1]: ND(Insoluble)
half-life [2]: 35 h
half-life at 250 µM [3]: 0.0833 h
half-life at 200 µM [4]: < 1 min
logD [5]: 4.74
log Pe [8]: ND(Insoluble)

O=C(O)c1ccc(CCCO[N+](=O)[O-])cc1
inhibition (Thoracic aorta [9]): Dose-dependent effect
EC50 (Thoracic aorta [12]): > 100 µM

CC1=NN(c2ccccc2)C(=O)C1 [EDARAVONE]
Stability (Serum): Stable
Stability [13]: Stable
Stability [14]: Stable
logD [5]: 1.44

Cc1cc(OC(=O)c2ccc(CCCO[N+](=O)[O-])cc2)n(-c2ccccc2)n1
t1/2 [1]: ND(Insoluble)
half-life [2]: 13 h
half-life at 250 µM [3]: 0.0667 h
half-life at 200 µM [4]: < 1 min
logD [5]: 4.76
log Pe [8]: ND(Insoluble)

O=C(O)c1ccc(OCCCO[N+](=O)[O-])cc1
inhibition (Thoracic aorta [9]): Dose-dependent effect

Cc1cc(OC(=O)C(C)(C)CO[N+](=O)[O-])n(-c2ccccc2)n1
half-life [1]: 36 h
half-life [2]: 1.9 h
half-life at 250 µM [3]: 0.0317 h
half-life at 200 µM [4]: < 1 min
logD [5]: 3.55

O=C(O)CCCCCO[N+](=O)[O-]
inhibition (Thoracic aorta [9]): Dose-dependent effect
EC50 (Thoracic aorta [12]): > 100 µM

Cc1cc(OC(=O)OCCCCCCO[N+](=O)[O-])n(-c2ccccc2)n1
half-life [1]: 25 h
half-life [2]: 4 h
half-life at 250 µM [3]: < 0.0167 h
half-life at 200 µM [4]: < 1 min
logD [5]: 4.39

Cc1cc(OC(=O)c2ccc(CC(CO[N+](=O)[O-])O[N+](=O)[O-])cc2)n(-c2ccccc2)n1 (configuration not stated)
Activity (Liver [6]): Active
Activity (Liver [7]): Active
t1/2 [1]: ND(Insoluble)
half-life [2]: 8 h
half-life at 250 µM [3]: 0.118 h
half-life at 200 µM [4]: < 1 min
logD [5]: 4.88
log Pe [8]: ND(Insoluble)

O=[N+]([O-])OCCCO [ABRUCOMSTAT]
EC50 (Thoracic aorta [9]): 4 µM
inhibition (Thoracic aorta [9]): Dose-dependent effect
EC50 (Thoracic aorta [12]): > 100 µM

O=C(O)c1ccc(CC(CO[N+](=O)[O-])O[N+](=O)[O-])cc1 (configuration not stated)
inhibition (Thoracic aorta [9]): Dose-dependent effect
EC50 (Thoracic aorta [12]): > 100 µM

Cc1cc(OC(=O)CCCC(CO[N+](=O)[O-])O[N+](=O)[O-])n(-c2ccccc2)n1 (configuration not stated)
half-life [1]: 10 h
half-life [2]: 0.7 h
half-life at 250 µM [3]: < 0.0167 h
half-life at 200 µM [4]: < 1 min
logD [5]: 3.95

CC(C)(CCC(CO[N+](=O)[O-])O[N+](=O)[O-])C(=O)O (configuration not stated)
EC50 (Thoracic aorta [9]): 4.2 µM
inhibition (Thoracic aorta [9]): Dose-dependent effect
EC50 (Thoracic aorta [12]): > 100 µM

Cc1cc(OC(=O)C(C)(C)CCCCO[N+](=O)[O-])n(-c2ccccc2)n1
half-life [1]: 22 h
half-life [2]: 24 h
half-life at 250 µM [3]: 0.222 h
half-life at 200 µM [4]: 2 min
Activity (Liver [10]): tde
Activity (Liver [11]): tde
AUC (Mus musculus [15]): 1790 µM·min
logD [5]: 4.3
EC50 (Thoracic aorta [9]): 11 µM
inhibition (Thoracic aorta [9]): Dose-dependent effect
EC50 (Thoracic aorta [12]): > 100 µM

CC(C)(CO[N+](=O)[O-])C(=O)O
EC50 (Thoracic aorta [9]): 13 µM
inhibition (Thoracic aorta [9]): Dose-dependent effect
EC50 (Thoracic aorta [12]): > 100 µM

O=[N+]([O-])O[C@H]1CO[C@H]2[C@@H]1OC[C@H]2O[N+](=O)[O-] [ISOSORBIDE DINITRATE]
AUC (Mus musculus [16]): 2352 µM·min

Cc1cc(OC(=O)OCCCO[N+](=O)[O-])n(-c2ccccc2)n1
half-life [1]: 13 h
half-life [2]: 1.4 h
half-life at 250 µM [3]: < 0.0167 h
half-life at 200 µM [4]: < 1 min
AUC (Mus musculus [15]): 964 µM·min
logD [5]: 3.35

O=[N+]([O-])OCCCCCCO
EC50 (Thoracic aorta [9]): 1.5 µM
inhibition (Thoracic aorta [9]): Dose-dependent effect
EC50 (Thoracic aorta [12]): > 100 µM

From ChEMBL document CHEMBL2169848, “Synthesis physicochemical profile and PAMPA study of new NO-donor edaravone co-drugs” (Bioorg Med Chem, 2012)
